This is an account of results in ChEMBL document CHEMBL4680220, “Synthesis and biological evaluation of acridine-based histone deacetylase inhibitors as multitarget agents against Alzheimer's disease” (Eur J Med Chem, 2020).

A short description of data set [1]: Elimination rate constant in human liver microsomes at 1 uM preincubated for 3 mins followed by NADPH addition and measured up to 60 mins by LC-MS/MS analysis. Type of data set: ADME, Microsome. As to conditions: time <=63 min. The essentials: (§1)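 Mixed-gender human liver microsomes with test article at 1 µM final. Testosterone (5 µM) run separately as control. Mixture without cofactor equilibrated 3 min at 37 °C in a shaking water bath, then started with cofactor. Aliquots taken at 0, 10, 20, 30 and 60 min. CLint = k/P, where k is the elimination rate constant and P is the incubation protein concentration.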

Another data set deals with Acetylcholinesterase (Homo sapiens, UniProt P22303). The data set can be described thus: Inhibition of recombinant human C-terminal 6His-tagged AChE (Glu32 to Leu614 residues) expressed in CHO cells using acetylthiocholine iodide as substrate preincubated for 5 mins measured after 15 mins by DTNB reagent based assay. The essentials: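 Enzyme, compounds, acetylthiocholine iodide and DTNB diluted in 100 mM phosphate buffer pH 7.4. AChE was preincubated with the compound at varying concentrations for 5 min at 37 °C. The reaction was started with 1 mM ATCI solution and run 15 min at 37 °C. 2 mM DTNB solution was then added for 5 min. Absorbance read at 412 nm. IC50 set 0.1% DMSO wells as 100% and no-enzyme wells as 0%. Run in triplicate.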
Chain of Acetylcholinesterase (P22303 whole entry): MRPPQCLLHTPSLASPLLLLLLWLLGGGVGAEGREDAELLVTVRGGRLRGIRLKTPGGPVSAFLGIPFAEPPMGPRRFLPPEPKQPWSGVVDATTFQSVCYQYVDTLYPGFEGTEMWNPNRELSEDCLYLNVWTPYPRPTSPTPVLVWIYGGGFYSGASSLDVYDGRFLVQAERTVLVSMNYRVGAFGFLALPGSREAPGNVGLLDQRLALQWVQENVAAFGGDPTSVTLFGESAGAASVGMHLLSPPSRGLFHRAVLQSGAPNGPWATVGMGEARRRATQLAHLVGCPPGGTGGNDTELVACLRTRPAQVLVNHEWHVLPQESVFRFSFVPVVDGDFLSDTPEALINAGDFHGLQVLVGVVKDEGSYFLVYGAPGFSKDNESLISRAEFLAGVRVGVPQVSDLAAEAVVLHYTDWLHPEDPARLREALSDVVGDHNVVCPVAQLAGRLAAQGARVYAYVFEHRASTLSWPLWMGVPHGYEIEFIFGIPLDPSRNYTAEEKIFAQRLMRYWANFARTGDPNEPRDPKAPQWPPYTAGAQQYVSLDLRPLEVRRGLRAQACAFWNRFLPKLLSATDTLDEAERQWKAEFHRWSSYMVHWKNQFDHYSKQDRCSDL

Data set [2] in a line: Intrinsic clearance in human liver microsomes at 1 uM preincubated for 3 mins followed by NADPH addition and measured up to 60 mins by LC-MS/MS analysis. Type of data set: ADME, Microsome. As to conditions: 1 h, time <=63 min. The essentials: as §1
Data set [3] concerns the target Histone deacetylase 3/Nuclear receptor corepressor 2 (HDAC3/NCoR2) (Homo sapiens, UniProt O15379). The data set can be described thus: Inhibition of human recombinant C-terminal His-tagged HDAC3 (1 to 428 residues)/N-terminal GST-tagged NCOR2 (395 to 489 residus) expressed in baculovirus infected Sf9 insect cells using fluor de lys SIRT1 as substrate preincubated for 5 mins followed by substrate addition and measured after 30 mins by fluorescence assay.

Data set [4] deals with T1, Protein deacetylase HDAC6 (Homo sapiens, UniProt Q9UBN7).
T1 sequence (Q9UBN7 whole entry): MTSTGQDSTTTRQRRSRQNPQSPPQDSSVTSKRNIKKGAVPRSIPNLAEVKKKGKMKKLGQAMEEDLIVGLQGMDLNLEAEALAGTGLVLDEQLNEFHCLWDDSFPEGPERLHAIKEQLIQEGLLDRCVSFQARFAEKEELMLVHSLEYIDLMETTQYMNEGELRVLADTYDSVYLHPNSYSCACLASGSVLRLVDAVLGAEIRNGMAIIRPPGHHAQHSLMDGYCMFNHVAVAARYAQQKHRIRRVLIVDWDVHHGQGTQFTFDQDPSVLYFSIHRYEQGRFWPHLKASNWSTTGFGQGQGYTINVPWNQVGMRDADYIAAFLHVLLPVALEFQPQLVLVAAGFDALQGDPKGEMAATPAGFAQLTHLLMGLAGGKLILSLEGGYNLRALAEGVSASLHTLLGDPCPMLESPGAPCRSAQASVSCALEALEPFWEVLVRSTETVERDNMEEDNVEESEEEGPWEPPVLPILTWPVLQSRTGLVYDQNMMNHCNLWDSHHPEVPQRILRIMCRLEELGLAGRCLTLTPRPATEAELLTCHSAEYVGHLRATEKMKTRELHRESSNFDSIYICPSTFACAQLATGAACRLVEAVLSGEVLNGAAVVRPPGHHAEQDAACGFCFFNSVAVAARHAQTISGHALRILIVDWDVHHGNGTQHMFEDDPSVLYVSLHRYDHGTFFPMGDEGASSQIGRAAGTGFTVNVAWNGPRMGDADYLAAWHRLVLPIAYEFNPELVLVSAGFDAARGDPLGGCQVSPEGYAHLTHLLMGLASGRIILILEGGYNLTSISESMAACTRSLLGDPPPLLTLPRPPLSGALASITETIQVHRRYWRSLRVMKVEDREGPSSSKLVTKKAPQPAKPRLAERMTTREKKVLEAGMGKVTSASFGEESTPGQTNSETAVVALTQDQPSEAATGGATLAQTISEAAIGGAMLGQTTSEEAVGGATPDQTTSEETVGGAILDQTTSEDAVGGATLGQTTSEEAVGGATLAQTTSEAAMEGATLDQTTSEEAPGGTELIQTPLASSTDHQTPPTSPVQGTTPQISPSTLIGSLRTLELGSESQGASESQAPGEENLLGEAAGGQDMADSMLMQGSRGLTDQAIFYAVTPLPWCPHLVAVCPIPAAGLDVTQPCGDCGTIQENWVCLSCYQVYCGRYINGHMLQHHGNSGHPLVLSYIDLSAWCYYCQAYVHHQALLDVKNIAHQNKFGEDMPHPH
Nature of the data set: Inhibition of recombinant human full-length N-terminal GST-tagged HDAC6 expressed in baculovirus infected Sf9 insect cells using Boc-Lys(Ac)-AMC as substrate preincubated for 5 mins followed by substrate addition and measured after 30 mins by fluorescence assay.

Data set [5] addresses Class 1 histone deacetylase (Homo sapiens, UniProt Q13547+O15379+Q92769+Q9BY41). Nature of the data set: Inhibition of class 1 HDAC in human HeLa cell nuclear extract using Boc-Lys(Ac)-AMC as substrate preincubated for 5 mins followed by substrate addition and measured after 30 mins by fluorescence assay. The class given is cell-based.
Data set [6] concerns the target T1, Protein deacetylase HDAC6. The data set can be described thus: Inhibition of HDAC6 in […] cells assessed as increase in alpha-tubulin acetylation measured after 24 hrs by Western blot analysis. The class given is cell-based, Mus musculus.
The target of another data set is Histone deacetylase 1 (Homo sapiens, UniProt Q13547). The data set can be described thus: Inhibition of recombinant human C-terminal FLAG/His-tagged HDAC1 (1 to 482 residues) expressed in Sf9 insect cells using fluor de lys SIRT1 as substrate preincubated for 5 mins followed by substrate addition and measured after 30 mins by fluorescence assay.
Chain of Histone deacetylase 1 (Q13547 whole entry, the tested form may be a part): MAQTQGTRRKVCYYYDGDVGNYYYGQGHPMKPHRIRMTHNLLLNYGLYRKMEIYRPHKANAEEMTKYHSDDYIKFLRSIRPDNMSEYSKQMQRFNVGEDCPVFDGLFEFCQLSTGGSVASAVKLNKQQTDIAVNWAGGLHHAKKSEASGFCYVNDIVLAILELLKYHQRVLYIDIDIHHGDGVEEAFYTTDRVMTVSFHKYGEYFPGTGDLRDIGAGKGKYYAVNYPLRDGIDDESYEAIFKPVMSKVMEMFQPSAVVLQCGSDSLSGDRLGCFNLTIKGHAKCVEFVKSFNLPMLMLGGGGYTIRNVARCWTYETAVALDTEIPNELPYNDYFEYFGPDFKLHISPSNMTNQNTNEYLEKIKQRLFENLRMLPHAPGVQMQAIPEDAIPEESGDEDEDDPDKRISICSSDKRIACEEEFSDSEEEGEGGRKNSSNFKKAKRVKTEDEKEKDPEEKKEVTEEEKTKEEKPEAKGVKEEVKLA
Another data set addresses Histone deacetylase 2 (Homo sapiens, UniProt Q92769). The data set can be described thus: biochemical. Type of data set: cell-based, Sf9.
In a further data set the test system is Hippocampal neurone. The data set can be described thus: Induction of neurite outgrowth in Sprague-Dawley rat primary hippocampal neurons assessed as increase in number of axonal and dendritic neurite incubated for 3 days by DAPI staining based immunofluorescence microscopic analysis. Type of data set: functional. The note with it: time 3.0 day. The essentials: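 Primary hippocampal neurons from embryonic Sprague-Dawley rats, plated on poly-D-lysine and kept in B27-neurobasal medium. Treated with DMSO or compound from DIV3 for three days, fixed at DIV6 in 4% paraformaldehyde. Axons stained with anti-tau, dendrites with anti-MAP2, nuclei with DAPI; fluorescence microscopy. At least 20 neurons traced for number and length of primary, secondary and tertiary neurites.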

The next data set concerns MDR1. Nature of the data set: Apparent permeability of compound in MDCK-MDR1 cells at 5 uM measured after 2 hrs by LC-MS/MS analysis. The class given is ADME, cell-based, Canis lupus familiaris. As to conditions: dog. Put shortly: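 MDR1-MDCK monolayers grown to confluence on collagen-coated microporous membranes. Test article dosed at 5 µM apical (A-to-B) or basolateral (B-to-A) in HBSS with 10 mM HEPES, 15 mM glucose, pH 7.4; receiver buffer has 1% BSA. 37 °C, 5% CO2; donor and receiver sampled at 120 min, quantified by LC-MS/MS (ESI). Duplicate determinations; lucifer yellow flux checks monolayer integrity. Efflux ratio = Papp(B-A)/Papp(A-B).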

Data set [7] can be described thus: Half life in human liver microsomes at 1 uM preincubated for 3 mins followed by NADPH addition and measured up to 60 mins by LC-MS/MS analysis. Type of data set: ADME, Microsome. As to conditions: time <=63 min. Put shortly: as §1

Chain of Histone deacetylase 2 (Q92769 whole entry): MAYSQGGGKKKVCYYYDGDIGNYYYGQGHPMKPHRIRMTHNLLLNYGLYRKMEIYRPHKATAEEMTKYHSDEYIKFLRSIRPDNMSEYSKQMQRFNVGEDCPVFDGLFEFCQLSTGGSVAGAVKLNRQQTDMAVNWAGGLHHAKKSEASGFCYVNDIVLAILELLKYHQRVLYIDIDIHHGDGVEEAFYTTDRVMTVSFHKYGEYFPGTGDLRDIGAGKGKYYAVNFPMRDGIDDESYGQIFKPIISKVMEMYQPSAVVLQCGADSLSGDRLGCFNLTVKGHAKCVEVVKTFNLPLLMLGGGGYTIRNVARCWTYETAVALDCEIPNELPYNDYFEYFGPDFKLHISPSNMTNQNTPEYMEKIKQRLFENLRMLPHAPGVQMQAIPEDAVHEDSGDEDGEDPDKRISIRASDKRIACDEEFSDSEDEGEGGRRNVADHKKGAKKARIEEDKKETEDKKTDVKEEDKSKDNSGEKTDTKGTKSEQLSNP
Chain of Histone deacetylase 3/Nuclear receptor corepressor 2 (HDAC3/NCoR2) (O15379 whole entry, the tested form may be a part): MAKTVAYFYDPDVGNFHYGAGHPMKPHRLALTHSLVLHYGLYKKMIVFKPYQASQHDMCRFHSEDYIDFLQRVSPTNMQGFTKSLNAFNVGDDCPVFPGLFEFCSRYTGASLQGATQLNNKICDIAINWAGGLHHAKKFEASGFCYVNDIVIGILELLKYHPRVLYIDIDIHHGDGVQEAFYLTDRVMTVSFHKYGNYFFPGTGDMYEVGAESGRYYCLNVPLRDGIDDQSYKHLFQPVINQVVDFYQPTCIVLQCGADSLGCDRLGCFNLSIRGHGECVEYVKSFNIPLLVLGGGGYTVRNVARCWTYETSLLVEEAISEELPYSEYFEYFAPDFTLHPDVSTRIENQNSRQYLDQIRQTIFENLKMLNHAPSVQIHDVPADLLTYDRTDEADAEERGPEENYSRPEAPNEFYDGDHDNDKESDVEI
Chain of Histone deacetylase 3/Nuclear receptor corepressor 2 (HDAC3/NCoR2) (Q9Y618 whole entry, further chain, the tested form may be a part): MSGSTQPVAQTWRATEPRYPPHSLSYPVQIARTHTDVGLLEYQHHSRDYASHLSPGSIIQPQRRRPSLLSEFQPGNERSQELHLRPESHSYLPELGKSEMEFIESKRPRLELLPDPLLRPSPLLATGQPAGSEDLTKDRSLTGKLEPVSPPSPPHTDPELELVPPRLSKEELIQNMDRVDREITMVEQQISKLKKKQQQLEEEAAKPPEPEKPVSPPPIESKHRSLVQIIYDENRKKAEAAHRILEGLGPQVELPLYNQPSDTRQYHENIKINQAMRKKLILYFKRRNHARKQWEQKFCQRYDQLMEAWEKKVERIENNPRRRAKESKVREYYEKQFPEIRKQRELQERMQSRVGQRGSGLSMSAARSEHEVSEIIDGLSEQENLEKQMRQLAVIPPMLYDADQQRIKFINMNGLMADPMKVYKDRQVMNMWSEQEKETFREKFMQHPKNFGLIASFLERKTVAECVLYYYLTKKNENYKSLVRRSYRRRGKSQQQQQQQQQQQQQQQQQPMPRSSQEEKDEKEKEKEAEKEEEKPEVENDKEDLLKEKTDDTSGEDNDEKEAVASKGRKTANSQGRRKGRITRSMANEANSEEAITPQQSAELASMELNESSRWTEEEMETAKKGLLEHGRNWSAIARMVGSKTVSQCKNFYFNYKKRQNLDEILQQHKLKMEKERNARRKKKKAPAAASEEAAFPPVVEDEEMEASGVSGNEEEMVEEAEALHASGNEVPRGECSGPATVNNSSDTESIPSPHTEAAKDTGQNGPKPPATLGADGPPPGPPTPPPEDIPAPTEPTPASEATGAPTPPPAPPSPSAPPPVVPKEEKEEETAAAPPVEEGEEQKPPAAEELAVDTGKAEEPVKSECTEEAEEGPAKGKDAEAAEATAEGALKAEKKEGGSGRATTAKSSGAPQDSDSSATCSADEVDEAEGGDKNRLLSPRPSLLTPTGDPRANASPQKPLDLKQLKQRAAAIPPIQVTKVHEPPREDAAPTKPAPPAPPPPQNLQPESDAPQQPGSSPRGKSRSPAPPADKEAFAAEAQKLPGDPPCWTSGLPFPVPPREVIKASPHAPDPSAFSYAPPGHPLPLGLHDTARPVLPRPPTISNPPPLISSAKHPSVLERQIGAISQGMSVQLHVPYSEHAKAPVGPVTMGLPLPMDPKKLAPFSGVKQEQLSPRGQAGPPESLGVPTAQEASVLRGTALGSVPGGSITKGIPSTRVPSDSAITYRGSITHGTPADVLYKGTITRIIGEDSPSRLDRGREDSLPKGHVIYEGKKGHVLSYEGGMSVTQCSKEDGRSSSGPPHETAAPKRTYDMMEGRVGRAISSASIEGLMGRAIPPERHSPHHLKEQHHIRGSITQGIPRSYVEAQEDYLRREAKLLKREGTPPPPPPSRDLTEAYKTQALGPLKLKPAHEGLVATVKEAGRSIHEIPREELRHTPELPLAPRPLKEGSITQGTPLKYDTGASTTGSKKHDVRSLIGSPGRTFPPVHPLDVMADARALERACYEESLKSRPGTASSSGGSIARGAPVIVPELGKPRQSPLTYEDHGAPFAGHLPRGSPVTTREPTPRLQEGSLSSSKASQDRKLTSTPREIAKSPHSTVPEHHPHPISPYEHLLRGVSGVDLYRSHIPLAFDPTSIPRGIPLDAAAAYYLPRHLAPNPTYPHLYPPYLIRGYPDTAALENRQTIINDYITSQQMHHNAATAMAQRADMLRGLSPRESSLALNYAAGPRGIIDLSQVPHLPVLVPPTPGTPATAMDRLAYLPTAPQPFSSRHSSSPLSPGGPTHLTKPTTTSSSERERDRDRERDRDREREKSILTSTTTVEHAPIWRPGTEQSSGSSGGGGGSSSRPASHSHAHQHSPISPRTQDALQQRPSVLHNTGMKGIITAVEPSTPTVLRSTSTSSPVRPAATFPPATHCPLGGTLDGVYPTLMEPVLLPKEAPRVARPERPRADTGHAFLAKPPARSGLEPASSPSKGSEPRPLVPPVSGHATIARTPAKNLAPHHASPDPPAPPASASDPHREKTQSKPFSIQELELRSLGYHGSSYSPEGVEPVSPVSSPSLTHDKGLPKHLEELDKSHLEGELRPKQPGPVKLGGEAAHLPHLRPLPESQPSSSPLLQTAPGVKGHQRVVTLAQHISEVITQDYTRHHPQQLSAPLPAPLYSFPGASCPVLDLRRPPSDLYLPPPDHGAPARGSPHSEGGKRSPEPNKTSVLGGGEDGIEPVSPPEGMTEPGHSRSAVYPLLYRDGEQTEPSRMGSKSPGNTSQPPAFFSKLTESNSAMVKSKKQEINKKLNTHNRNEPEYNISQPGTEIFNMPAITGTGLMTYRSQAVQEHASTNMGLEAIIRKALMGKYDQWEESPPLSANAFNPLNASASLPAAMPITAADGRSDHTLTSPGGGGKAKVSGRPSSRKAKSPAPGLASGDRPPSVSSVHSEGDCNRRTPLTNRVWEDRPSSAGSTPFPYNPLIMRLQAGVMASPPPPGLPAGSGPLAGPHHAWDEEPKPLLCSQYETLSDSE

`O=C(NO)c1ccc(Nc2c3ccccc3nc3ccccc23)cc1` showed a k el at 1 h, 1 µM in [1] of 0.00034 s⁻¹. Also, the IC50 at Acetylcholinesterase came out at 720 nM; in data set [3], 1220 nM; in [4], 25 nM; in [5], 0.55 µM; on Histone deacetylase 1 it was 340 nM; against Histone deacetylase 2 it was 1570 nM. Also, the CLint in [2] was determined as 0.0407 mL/min/mg. Moreover, the 50% effective concentration (EC50) in data set [6] was determined as 8 µM. In addition, the Activity entry in the data set with Hippocampal neurone was “Dose-dependent effect”. Moreover, the Papp at 2 h, 5 µM with MDR1 is 2.72 ×10⁻⁶ cm/s. The same compound gave a half-life at 1 µM in data set [7] of 33.9 min.

`O=C(NO)c1ccc(Nc2c3ccccc3nc3ccc(Br)cc23)cc1` had a k el at 1 h, 1 µM in data set [1] of 0.000305 s⁻¹. Moreover, the IC50 on Acetylcholinesterase stood at 880 nM; in [3] it was 330 nM; in data set [4], 26 nM; in data set [5], 0.16 µM; on Histone deacetylase 1, 90 nM; against Histone deacetylase 2 it was 480 nM. In addition, the CLint in [2] was determined as 0.0366 mL/min/mg. Besides, the 50% effective concentration (EC50) in data set [6] was 8 µM. Further, in the data set with Hippocampal neurone, the Activity entry is “Dose-dependent effect”. Moreover, the apparent permeability (Papp) at 2 h, 5 µM in the data set with MDR1 was 4.57 ×10⁻⁶ cm/s. The half-life at 1 µM in data set [7] was determined as 37.9 min.
